Measured values reported in ChEMBL document CHEMBL4396881, “Improved Th17 Selectivity of α-Galactosylceramide via Noncovalent Interactions with Diether Moiety” (ACS Med Chem Lett, 2019).
The source made the active and inactive calls.

Key:
Assay type in all cases: functional
Mus musculus [1] = species: Mus musculus; experiment: Stimulation of cytokine secretion in C57BL/6 mouse HMNCs assessed as increase in IFN gamma secretion at 25 nM measured after 72 hrs by ELISA
Mus musculus [2] = species: Mus musculus; experiment: Stimulation of cytokine secretion in C57BL/6 mouse HMNCs assessed as increase in IL-2 secretion at 25 nM measured after 24 hrs by ELISA
Procedure, shortened: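 Mouse hepatic mononuclear cells were exposed to the α-GalCer analogues. IL-2 secretion was read 24 h after treatment. Results were expressed as relative activity, mean ± SEM, from n = 3 biological replicates.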

Mus musculus [3] = species: Mus musculus; experiment: Stimulation of cytokine secretion in C57BL/6 mouse HMNCs assessed as increase in IL-4 secretion at 25 nM measured after 72 hrs by ELISA
Mus musculus [4] = species: Mus musculus; experiment: Stimulation of cytokine secretion in C57BL/6 mouse HMNCs assessed as increase in IL-17 secretion at 25 nM measured after 72 hrs by ELISA
Mus musculus [5] = species: Mus musculus; experiment: Stimulation of cytokine secretion in C57BL/6 mouse HMNCs assessed as increase in IL-17 secretion measured after 72 hrs by ELISA
Mus musculus [6] = species: Mus musculus; experiment: Antiinflammatory activity in C57BL/6 mouse HMNCs assessed as reduction in IL-17 secretion at 5 to 125 nM
Mus musculus [7] = species: Mus musculus; experiment: Stimulation of cytokine secretion in C57BL/6 mouse HMNCs assessed as increase in IL-17 secretion at 5 to 125 nM measured after 72 hrs by ELISA

Measured: Activity

CCCCCCCCCCCCCC[C@@H](O)[C@@H](O)[C@H](CO[C@H]1O[C@H](CO)[C@H](O)[C@H](O)[C@H]1O)NC(=O)CCCCCCCCCCCOCCCCCCCCCOCCC
active: Mus musculus [1] | Mus musculus [2] | Mus musculus [3] | Mus musculus [4]

CCCCCCCCCCCCCC[C@@H](O)[C@@H](O)[C@H](CO[C@H]1O[C@H](CO)[C@H](O)[C@H](O)[C@H]1O)NC(=O)CCCCCCCCCCCCCCOCCCCCCCOCC
active: Mus musculus [1] | Mus musculus [2] | Mus musculus [3] | Mus musculus [4]

CCCCCCCCCCCCCC[C@@H](O)[C@@H](O)[C@H](CO[C@H]1O[C@H](CO)[C@H](O)[C@H](O)[C@H]1O)NC(=O)CCCCCCCCCCCCCCOCCCCCCOCCC
active: Mus musculus [1] | Mus musculus [2] | Mus musculus [3] | Mus musculus [4]

CCCCCCCCCCCCCC[C@@H](O)[C@@H](O)[C@H](CO[C@H]1O[C@H](CO)[C@H](O)[C@H](O)[C@H]1O)NC(=O)CCCCCCCCCCCCCCCCOCCCCCOCC
active: Mus musculus [1] | Mus musculus [2] | Mus musculus [3] | Mus musculus [4]

CCCCCCCCCCCCCC[C@@H](O)[C@@H](O)[C@H](CO[C@H]1O[C@H](CO)[C@H](O)[C@H](O)[C@H]1O)NC(=O)CCCCCCCCCCCCOCCCCCCCCOCCC
active: Mus musculus [1] | Mus musculus [2] | Mus musculus [3] | Mus musculus [4]

CCCCCCCCCCCCCC[C@@H](O)[C@@H](O)[C@H](CO[C@H]1O[C@H](CO)[C@H](O)[C@H](O)[C@H]1O)NC(=O)CCCCCCCCCCCCOCCCCCCCCCOCC
active: Mus musculus [5] Dose-dependent effect | Mus musculus [1] | Mus musculus [2] | Mus musculus [3] | Mus musculus [4]

CCCCCCCCCCCCCCCCCCCCCCCCCC(=O)N[C@@H](CO[C@H]1O[C@H](CO)[C@H](O)[C@H](O)[C@H]1O)[C@H](O)[C@H](O)CCCCCCCCCCCCCC
active: Mus musculus [1] | Mus musculus [3]

CCCCCCCCCCCCCC[C@@H](O)[C@@H](O)[C@H](CO[C@H]1O[C@H](CO)[C@H](O)[C@H](O)[C@H]1O)NC(=O)CCCCCCCCCCCOCCCCCCCCCCOCC
active: Mus musculus [5] Dose-dependent effect | Mus musculus [1] | Mus musculus [2] | Mus musculus [3] | Mus musculus [4]

CCCCCCCCCCCCCC[C@@H](O)[C@@H](O)[C@H](CO[C@H]1O[C@H](CO)[C@H](O)[C@H](O)[C@H]1O)NC(=O)CCCCCCCCCCCCCCCCOCCCCOCCC
active: Mus musculus [1] | Mus musculus [2] | Mus musculus [3] | Mus musculus [6] | Mus musculus [7] | Mus musculus [4]
